# According to ChEMBL document CHEMBL4392876, “Natural-Product-Inspired Compounds as Countermeasures against the Liver Carcinogen Aflatoxin B1” (J Nat Prod, 2019):
# Calls of active or inactive are those of the source. The rule behind the calls is not given here.
# Experiments:
# HepG2 [1] = experiment: Protection against AfB1-induced toxicity in human HepG2 cells assessed as increase in live cell area measured after 48 hrs by calcein-AM/Hoechst 33342 staining based high-content imaging analysis; assay type: functional
# HepG2 [2] = experiment: Increase in live cell area in human HepG2 cells measured after 48 hrs by calcein-AM/Hoechst 33342 staining based high-content imaging analysis; assay type: functional
# HepG2 [3] = experiment: Protection against AfB1-induced toxicity in human HepG2 cells assessed as live cell area at 50 uM measured after 48 hrs by calcein-AM/Hoechst 33342 staining based high-content imaging analysis relative to control; assay type: functional
# HepG2 [4] = experiment: Protection against AfB1-induced toxicity in human HepG2 cells assessed as live cell area at 5 uM measured after 48 hrs by calcein-AM/Hoechst 33342 staining based high-content imaging analysis relative to control; assay type: functional
# HepG2 [5] = experiment: Protection against AfB1-induced toxicity in human HepG2 cells assessed as increase in live cell area at >5 uM measured after 48 hrs by calcein-AM/Hoechst 33342 staining based high-content imaging analysis relative to control; assay type: functional
# HepG2 [6] = experiment: Protection against AfB1-induced toxicity in human HepG2 cells assessed as live cell area at 0.5 uM measured after 48 hrs by calcein-AM/Hoechst 33342 staining based high-content imaging analysis relative to control; assay type: functional
# HepG2 [7] = experiment: Protection against AfB1-induced toxicity in human HepG2 cells assessed as increase in live cell area at >0.5 uM measured after 48 hrs by calcein-AM/Hoechst 33342 staining based high-content imaging analysis relative to control; assay type: functional
# HepG2 [8] = experiment: Toxicity in human HepG2 cells measured after 48 hrs by calcein-AM/Hoechst 33342 staining based high-content imaging analysis; assay type: cell-based; details: hepg2, 48 h
# HepG2 [9] = experiment: Protection against AfB1-induced toxicity in human HepG2 cells assessed as live cell area at 12.5 uM measured after 48 hrs by calcein-AM/Hoechst 33342 staining based high-content imaging analysis relative to control; assay type: functional
# HepG2 [10] = experiment: Protection against AfB1-induced toxicity in human HepG2 cells assessed as increase in live cell area at >12.5 uM measured after 48 hrs by calcein-AM/Hoechst 33342 staining based high-content imaging analysis relative to control; assay type: functional
# HepG2 [11] = experiment: Protection against AfB1-induced toxicity in 3D-spheroids of human HepG2 cells assessed as live cell area at 10 uM measured after 3 days by calcein-AM/Hoechst 33342 staining based high-content imaging analysis relative to control; assay type: functional
# How it was run: (§1)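 HepG2 spheroids: 1000 cells/well in ultralow-attachment plates, grown 4 days to tight spheroids, then test compounds (10 μM) plus AfB1 in complete EMEM for 3 further days. Calcein AM/Hoechst staining and high-content imaging of viability and live spheroid size. Live cell area relative to DMSO vehicle-only spheroids; n = 3.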
# HepG2 [12] = experiment: Protection against AfB1-induced morphological changes in 3D-spheroids of human HepG2 cells up to 10 uM measured after 3 days by calcein-AM/Hoechst 33342 staining based microscopic analysis; assay type: functional, cell-based; how it was run: as §1
compound,measurement,setting,value
Cc1c(-c2cnccn2)ssc1=S,Activity,HepG2 [1],Active
same,Activity,HepG2 [2],Active
COc1cc(C(=O)c2ccccc2)ccc1O,%max,HepG2 [3],60.2%
COC1=C(O)c2c(O)cc(C)c3c(O)cc(O)c(c23)C1=O,%max,HepG2 [4],20.5%
same,Activity,HepG2 [5],inactive
COc1cc(C(O)c2ccccc2)ccc1O (centres undefined),%max,HepG2 [3],41%
COc1ccc(C(=O)c2ccc(OC)cc2O)c(O)c1,%max,HepG2 [3],53.9%
COc1cc(O)cc(OC)c1,%max,HepG2 [4],37%
same,Activity,HepG2 [5],inactive
COc1cc(OC)c2c(O)c3c(=O)cc(C)oc3cc2c1 [RUBROFUSARIN B],%max,HepG2 [6],64.9%
same,Activity,HepG2 [7],inactive
same,Activity,HepG2 [8],Toxic
COc1cc(O)c2c(=O)oc3cc(O)c(O)cc3c2c1,%max,HepG2 [3],65.7%
same,Activity,HepG2 [8],Toxic
COc1ccc(C(=O)c2ccccc2)c(O)c1 [OXYBENZONE],%max,HepG2 [9],61.6%
same,Activity,HepG2 [10],inactive
CC(=O)N[C@@H](CS)C(=O)O,Activity,HepG2 [1],Active
same,Activity,HepG2 [2],Active
COC(=O)c1cc(O)cc(OC)c1C(=O)c1c(O)cc(C)cc1OC,%max,HepG2 [3],68.3%
COc1cc(O)c2c(=O)c3ccccc3oc2c1,%max,HepG2 [4],63.9%
same,Activity,HepG2 [5],inactive
same,Activity,HepG2 [8],Toxic
same,Activity,HepG2 [11],72%
same,Activity,HepG2 [12],Active
Cc1cc(O)cc2oc(=O)c3c(O)cc(O)cc3c12 [ALTERNARIOL],%max,HepG2 [6],15.2%
same,Activity,HepG2 [7],inactive
COc1cc(O)c2c(=O)oc3cc(O)cc(C)c3c2c1,%max,HepG2 [3],67%
same,Activity,HepG2 [8],Non-Toxic
same,Activity,HepG2 [11],95%
same,Activity,HepG2 [12],Active
COc1ccc(C(=O)NCc2cccnc2)c(O)c1,%max,HepG2 [6],33.5%
same,Activity,HepG2 [7],inactive
CC(C)c1nc(CN(C)C(=O)N[C@H](C(=O)N[C@@H](Cc2ccccc2)C[C@H](O)[C@H](Cc2ccccc2)NC(=O)OCc2cncs2)C(C)C)cs1 [RITONAVIR],%max,HepG2 [6],72%
same,Activity,HepG2 [7],inactive
